We go through 21 molecules from ChEMBL document CHEMBL1143106, “Synthesis, SAR, and antibacterial activity of novel oxazolidinone analogues possessing urea functionality” (2008).

Format in all cases: functional
The test system of experiment [1] is Enterococcus faecalis. In words: Antimicrobial activity against vancomycin-resistant Enterococcus faecalis NCTC-12201.
Experiment [2] deals with Staphylococcus aureus. In words: Antimicrobial activity against Staphylococcus aureus.
The test system of experiment [3] is Enterococcus faecium. Description: Antimicrobial activity against vancomycin-resistant Enterococcus faecium ATCC 12202 infected in po dosed mouse. Put shortly:
(§1)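 Mice with systemic infection; dosing was oral (po line) or subcutaneous (sc line); ED50 reported in mg/kg.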

In experiment [4] the test system is Enterococcus faecium. In words: Antimicrobial activity against vancomycin-resistant Enterococcus faecium ATCC 12202.
In experiment [5] the test system is Staphylococcus aureus. In words: Antimicrobial activity against Staphylococcus aureus ATCC 29213.
Experiment [6] has as its system Staphylococcus aureus. In words: Antimicrobial activity against methicillin-resistant Staphylococcus aureus ATCC 33591.
Experiment [7] has as its system Enterococcus faecalis. Description: Antimicrobial activity against vancomycin-sensitive Enterococcus faecalis ATCC 29212.
The test system of experiment [8] is Enterococcus faecium. Description: Antimicrobial activity against vancomycin-resistant Enterococcus faecium ATCC 12202 infected in sc dosed mouse. Put shortly: as §1

Converted amounts (≈) assume the structure as drawn. A value given as a limit tells only on which side of the number the result lay.

On to `CC(=O)NC[C@H]1CN(c2ccc(N3CCN(C(N)=O)CC3)c(F)c2)C(=O)O1`, for which the MIC – broadly, the lowest concentration found to suppress growth – in the experiment on Enterococcus faecalis [1] came to 2 µg/mL (≈ 5.27 µM); with Staphylococcus aureus [2] it was 2 µg/mL (≈ 5.27 µM); against Enterococcus faecium [4], 2 µg/mL (≈ 5.27 µM); in the experiment with Staphylococcus aureus [5], 4 µg/mL (≈ 10.5 µM); in the experiment with Staphylococcus aureus [6], 2 µg/mL (≈ 5.27 µM); in the experiment on Enterococcus faecalis [7] it was 2 µg/mL (≈ 5.27 µM). For the same molecule, in the experiment with Enterococcus faecium [3], the ED50 (in general, the dose that gives a 50% effect, or the effect in half of the subjects) was 13.8 mg/kg.
Turning to `CC(=O)NC[C@H]1CN(c2ccc(N3CCN(C(=O)Nc4ccccn4)CC3)c(F)c2)C(=O)O1`, the MIC was determined as 1 µg/mL (≈ 2.19 µM) with Enterococcus faecalis [1]; 2 µg/mL (≈ 4.38 µM) in the experiment on Staphylococcus aureus [2]; 1 µg/mL (≈ 2.19 µM) with Enterococcus faecium [4]; 2 µg/mL (≈ 4.38 µM) against Staphylococcus aureus [5]; 2 µg/mL (≈ 4.38 µM) against Staphylococcus aureus [6]; 1 µg/mL (≈ 2.19 µM) with Enterococcus faecalis [7].
On to `CC(=O)NC[C@H]1CN(c2ccc(N3CCN(C(=O)Nc4ccon4)CC3)c(F)c2)C(=O)O1`, for which the MIC with Enterococcus faecalis [1] stood at 2 µg/mL (≈ 4.48 µM); in the experiment with Staphylococcus aureus [2], 4 µg/mL (≈ 8.96 µM); against Enterococcus faecium [4], 4 µg/mL (≈ 8.96 µM); in the experiment with Staphylococcus aureus [5], 4 µg/mL (≈ 8.96 µM); in the experiment with Staphylococcus aureus [6], 4 µg/mL (≈ 8.96 µM); with Enterococcus faecalis [7], 2 µg/mL (≈ 4.48 µM).
For `CC(=O)NC[C@H]1CN(c2ccc(N3CCN(C(=O)Nc4ccccc4)CC3)c(F)c2)C(=O)O1`, the MIC is 2 µg/mL (≈ 4.39 µM) against Enterococcus faecalis [1]; 2 µg/mL (≈ 4.39 µM) in the experiment on Staphylococcus aureus [2]; 2 µg/mL (≈ 4.39 µM) in the experiment on Enterococcus faecium [4]; 4 µg/mL (≈ 8.78 µM) against Staphylococcus aureus [5]; 4 µg/mL (≈ 8.78 µM) with Staphylococcus aureus [6]; 2 µg/mL (≈ 4.39 µM) with Enterococcus faecalis [7]. The molecule further had an ED50 in the experiment on Enterococcus faecium [3] above 10 mg/kg.
Consider `CNC(=O)N1CCN(c2ccc(N3C[C@H](CNC(C)=O)OC3=O)cc2F)CC1`, for which the MIC against Enterococcus faecalis [1] came out at 2 µg/mL (≈ 5.08 µM); against Staphylococcus aureus [2], 4 µg/mL (≈ 10.2 µM); against Enterococcus faecium [4], 4 µg/mL (≈ 10.2 µM); in the experiment on Staphylococcus aureus [5], 4 µg/mL (≈ 10.2 µM); against Staphylococcus aureus [6] it was 4 µg/mL (≈ 10.2 µM); in the experiment on Enterococcus faecalis [7] it was 4 µg/mL (≈ 10.2 µM).
Turning to `CC(=O)NC[C@H]1CN(c2ccc(N3CCN(C(=O)NO)CC3)c(F)c2)C(=O)O1`, the MIC in the experiment with Enterococcus faecalis [1] came out at 2 µg/mL (≈ 5.06 µM); against Staphylococcus aureus [2] it was 2 µg/mL (≈ 5.06 µM); against Enterococcus faecium [4], 2 µg/mL (≈ 5.06 µM); in the experiment on Staphylococcus aureus [5], 4 µg/mL (≈ 10.1 µM); in the experiment on Staphylococcus aureus [6] it was 4 µg/mL (≈ 10.1 µM); in the experiment with Enterococcus faecalis [7] it was 4 µg/mL (≈ 10.1 µM).
Turning to `CC(=O)NC[C@H]1CN(c2ccc(N3CCN(C(=O)Nc4ccc(Cl)cc4Cl)CC3)c(F)c2)C(=O)O1`, the MIC against Enterococcus faecalis [1] came to 1 µg/mL (≈ 1.91 µM); in the experiment on Staphylococcus aureus [2], 2 µg/mL (≈ 3.81 µM); with Enterococcus faecium [4] it was 2 µg/mL (≈ 3.81 µM); in the experiment with Staphylococcus aureus [5], 2 µg/mL (≈ 3.81 µM); against Staphylococcus aureus [6], 1 µg/mL (≈ 1.91 µM); in the experiment with Enterococcus faecalis [7], 2 µg/mL (≈ 3.81 µM). For the same molecule, the ED50 in the experiment with Enterococcus faecium [3] is above 10 mg/kg.
For the molecule `CC(=O)NC[C@H]1CN(c2ccc(N3CCN(C(=O)Nc4cccc(F)c4)CC3)c(F)c2)C(=O)O1`, the MIC in the experiment on Enterococcus faecalis [1] was determined as 1 µg/mL (≈ 2.11 µM); against Staphylococcus aureus [2], 2 µg/mL (≈ 4.22 µM); against Enterococcus faecium [4], 2 µg/mL (≈ 4.22 µM); in the experiment on Staphylococcus aureus [5] it was 4 µg/mL (≈ 8.45 µM); against Staphylococcus aureus [6], 2 µg/mL (≈ 4.22 µM); in the experiment with Enterococcus faecalis [7] it was 2 µg/mL (≈ 4.22 µM). The molecule further returned an ED50 in the experiment on Enterococcus faecium [3] of 18.4 mg/kg.
For the molecule `COc1ccccc1NC(=O)N1CCN(c2ccc(N3C[C@H](CNC(C)=O)OC3=O)cc2F)CC1`, the minimal inhibitory concentration (MIC) with Enterococcus faecalis [1], against Staphylococcus aureus [2], against Enterococcus faecium [4], with Staphylococcus aureus [5], in the experiment on Staphylococcus aureus [6] and in the experiment on Enterococcus faecalis [7] was 2 µg/mL (≈ 4.12 µM) each time. Moreover, it took a dose of 9.1 mg/kg to reach the 50% effect level in the experiment on Enterococcus faecium [3] (ED50).
As to `COc1ccc(NC(=O)N2CCN(c3ccc(N4C[C@H](CNC(C)=O)OC4=O)cc3F)CC2)c(OC)c1`, the MIC with Enterococcus faecalis [1] stood at 2 µg/mL (≈ 3.88 µM); in the experiment with Staphylococcus aureus [2], 4 µg/mL (≈ 7.76 µM); in the experiment on Enterococcus faecium [4] it was 4 µg/mL (≈ 7.76 µM); against Staphylococcus aureus [5] it was 4 µg/mL (≈ 7.76 µM); in the experiment with Staphylococcus aureus [6] it was 4 µg/mL (≈ 7.76 µM); in the experiment with Enterococcus faecalis [7], 2 µg/mL (≈ 3.88 µM).
As to `CC(=O)NC[C@H]1CN(c2ccc(N3CCN(C(=O)Nc4ccccc4Cl)CC3)c(F)c2)C(=O)O1`, the MIC against Enterococcus faecalis [1] worked out at 2 µg/mL (≈ 4.08 µM); with Staphylococcus aureus [2], 2 µg/mL (≈ 4.08 µM); in the experiment with Enterococcus faecium [4], 2 µg/mL (≈ 4.08 µM); in the experiment on Staphylococcus aureus [5] it was 4 µg/mL (≈ 8.16 µM); against Staphylococcus aureus [6], 2 µg/mL (≈ 4.08 µM); with Enterococcus faecalis [7], 2 µg/mL (≈ 4.08 µM).
On to `COc1ccc(CNC(=O)N2CCN(c3ccc(N4C[C@H](CNC(C)=O)OC4=O)cc3F)CC2)cc1`, for which the MIC was 2 µg/mL (≈ 4 µM) against Enterococcus faecalis [1]; 2 µg/mL (≈ 4 µM) in the experiment on Staphylococcus aureus [2]; 2 µg/mL (≈ 4 µM) against Enterococcus faecium [4]; 4 µg/mL (≈ 8.01 µM) with Staphylococcus aureus [5]; 2 µg/mL (≈ 4 µM) with Staphylococcus aureus [6]; 2 µg/mL (≈ 4 µM) against Enterococcus faecalis [7].
As for `CC(=O)NC[C@H]1CN(c2ccc(N3CCN(C(=O)Nc4nccs4)CC3)c(F)c2)C(=O)O1`, the MIC against Enterococcus faecalis [1] was found to be 1 µg/mL (≈ 2.16 µM); in the experiment with Staphylococcus aureus [2] it was 2 µg/mL (≈ 4.32 µM); against Enterococcus faecium [4] it was 1 µg/mL (≈ 2.16 µM); against Staphylococcus aureus [5], 2 µg/mL (≈ 4.32 µM); in the experiment on Staphylococcus aureus [6], 2 µg/mL (≈ 4.32 µM); against Enterococcus faecalis [7], 1 µg/mL (≈ 2.16 µM). The same molecule returned an ED50 in the experiment with Enterococcus faecium [3] of 18.4 mg/kg.
For `CC(=N)NC(=O)N1CCN(c2ccc(N3C[C@H](CNC(C)=O)OC3=O)cc2F)CC1`, the MIC came to 2 µg/mL (≈ 4.76 µM) against Enterococcus faecalis [1]; 4 µg/mL (≈ 9.51 µM) in the experiment with Staphylococcus aureus [2]; 4 µg/mL (≈ 9.51 µM) against Enterococcus faecium [4]; 4 µg/mL (≈ 9.51 µM) in the experiment on Staphylococcus aureus [5]; 4 µg/mL (≈ 9.51 µM) with Staphylococcus aureus [6]; 2 µg/mL (≈ 4.76 µM) with Enterococcus faecalis [7].
`CC(=O)NC[C@H]1CN(c2ccc(N3CCN(C(=O)NC4CC4)CC3)c(F)c2)C(=O)O1`: the MIC against Enterococcus faecalis [1] is 4 µg/mL (≈ 9.54 µM); against Staphylococcus aureus [2], 8 µg/mL (≈ 19.1 µM); in the experiment on Enterococcus faecium [4], 4 µg/mL (≈ 9.54 µM); with Staphylococcus aureus [5] it was 16 µg/mL (≈ 38.1 µM); with Staphylococcus aureus [6] it was 8 µg/mL (≈ 19.1 µM); against Enterococcus faecalis [7], 8 µg/mL (≈ 19.1 µM).
On to `CC(=O)NC[C@H]1CN(c2ccc(N3CCN(C(=O)NC(C)=O)CC3)c(F)c2)C(=O)O1`, for which the MIC in the experiment on Enterococcus faecalis [1] worked out at 4 µg/mL (≈ 9.49 µM); against Staphylococcus aureus [2], 8 µg/mL (≈ 19 µM); with Enterococcus faecium [4], 4 µg/mL (≈ 9.49 µM); with Staphylococcus aureus [5] it was 16 µg/mL (≈ 38 µM); in the experiment on Staphylococcus aureus [6], 8 µg/mL (≈ 19 µM); against Enterococcus faecalis [7] it was 8 µg/mL (≈ 19 µM).
Regarding `CC(=O)NC[C@H]1CN(c2ccc(N3CCN(C(=O)NC4CCCCCC4)CC3)c(F)c2)C(=O)O1`, the MIC stood at 2 µg/mL (≈ 4.21 µM) against Enterococcus faecalis [1]; 4 µg/mL (≈ 8.41 µM) with Staphylococcus aureus [2]; 4 µg/mL (≈ 8.41 µM) with Enterococcus faecium [4]; 4 µg/mL (≈ 8.41 µM) with Staphylococcus aureus [5]; 4 µg/mL (≈ 8.41 µM) against Staphylococcus aureus [6]; 4 µg/mL (≈ 8.41 µM) with Enterococcus faecalis [7].
Take `CC(=O)NC[C@H]1CN(c2ccc(N3CCN(C(=O)NCc4ccc(Cl)cc4)CC3)c(F)c2)C(=O)O1`: the MIC against Enterococcus faecalis [1] is 2 µg/mL (≈ 3.97 µM); against Staphylococcus aureus [2] it was 4 µg/mL (≈ 7.94 µM); against Enterococcus faecium [4], 4 µg/mL (≈ 7.94 µM); against Staphylococcus aureus [5], 4 µg/mL (≈ 7.94 µM); against Staphylococcus aureus [6], 4 µg/mL (≈ 7.94 µM); against Enterococcus faecalis [7] it was 4 µg/mL (≈ 7.94 µM).
On to `CC(=O)NC[C@H]1CN(c2ccc(N3CCN(C(=O)NC4CCCC4)CC3)c(F)c2)C(=O)O1`, for which the MIC against Enterococcus faecalis [1] came to 4 µg/mL (≈ 8.94 µM); with Staphylococcus aureus [2], 8 µg/mL (≈ 17.9 µM); in the experiment with Enterococcus faecium [4], 4 µg/mL (≈ 8.94 µM); in the experiment with Staphylococcus aureus [5] it was 8 µg/mL (≈ 17.9 µM); against Staphylococcus aureus [6], 8 µg/mL (≈ 17.9 µM); against Enterococcus faecalis [7], 4 µg/mL (≈ 8.94 µM).
Molecule `CC(=O)NC[C@H]1CN(c2ccc(N3CCOCC3)c(F)c2)C(=O)O1` [LINEZOLID] returned an ED50 in the experiment on Enterococcus faecium [3] of 3.91 mg/kg. This molecule also returned an MIC in the experiment with Enterococcus faecium [4] of 2 µg/mL (≈ 5.93 µM).
On to `CN[C@H](CC(C)C)C(=O)N[C@H]1C(=O)N[C@@H](CC(N)=O)C(=O)N[C@H]2C(=O)N[C@H]3C(=O)N[C@H](C(=O)N[C@H](C(=O)O)c4cc(O)cc(O)c4-c4cc3ccc4O)[C@H](O)c3ccc(c(Cl)c3)Oc3cc2cc(c3O[C@@H]2O[C@H](CO)[C@@H](O)[C@H](O)[C@H]2O[C@H]2C[C@](C)(N)[C@H](O)[C@H](C)O2)Oc2ccc(cc2Cl)[C@H]1O` [VANCOMYCIN], for which the MIC is above 32 µg/mL in the experiment on Enterococcus faecalis [1], above 32 µg/mL in the experiment with Enterococcus faecium [4] and 2 µg/mL (≈ 1.38 µM) in the experiment with Enterococcus faecalis [7]. In the experiment on Enterococcus faecium [8], this molecule returned an ED50 of 3.93 mg/kg.
